Laboratory results as given in ChEMBL document CHEMBL3585302, “Synthesis and antibacterial activities of cadiolides A, B and C and analogues” (Bioorg Med Chem, 2015).
Activity calls are given as the source filed them.

Legend:
Assay type in all cases: functional, organism-based
Bacillus cereus = experiment: Antibacterial activity against Bacillus cereus CECT 148 assessed as inhibition of microbial growth at 125 ug/ml incubated for 18 hrs by 2-fold microtiter broth dilution method
Procedure, shortened: (§1)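 Compounds in DMSO, ten 2-fold serial dilutions (125 down to 0.24 µg/mL tested). Bacteria at OD620 = 0.001 in Nutrient Broth mixed 1:1 with dilutions. Incubated overnight (18 h) at 28°C or 37°C according to strain. Growth read turbidimetrically at OD620. MIC is the lowest concentration giving complete growth inhibition. Triplicate runs. Tetracycline as reference.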

Escherichia coli [1] = experiment: Antibacterial activity against Escherichia coli CECT 100 assessed as inhibition of microbial growth at 125 ug/ml incubated for 18 hrs by 2-fold microtiter broth dilution method; procedure, shortened: as §1
Salmonella typhi = experiment: Antibacterial activity against Salmonella typhi CECT 409 assessed as inhibition of microbial growth at 125 ug/ml incubated for 18 hrs by 2-fold microtiter broth dilution method; conditions: Salmonella enterica subsp. enterica serovar Typhi
Procedure, shortened: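 Compounds in DMSO, ten 2-fold serial dilutions (125 down to 0.24 µg/mL), mixed 1:1 with bacteria in Nutrient Broth at OD620 = 0.001. Incubated overnight (18 h) at 28 or 37 °C depending on strain. Growth read turbidimetrically at OD620; MIC is the lowest concentration completely inhibiting growth, per CLSI. Triplicate runs; tetracycline reference.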

Enterococcus faecalis = experiment: Antibacterial activity against Enterococcus faecalis CECT 481 assessed as inhibition of microbial growth at 125 ug/ml incubated for 18 hrs by 2-fold microtiter broth dilution method; procedure, shortened: as §1
Bacillus subtilis = experiment: Antibacterial activity against Bacillus subtilis CECT 35 assessed as inhibition of microbial growth at 125 ug/ml incubated for 18 hrs by 2-fold microtiter broth dilution method; procedure, shortened: as §1
Escherichia coli [2] = experiment: Antibacterial activity against Escherichia coli CECT 405 assessed as inhibition of microbial growth at 125 ug/ml incubated for 18 hrs by 2-fold microtiter broth dilution method; procedure, shortened: as §1
Staphylococcus aureus = experiment: Antibacterial activity against Staphylococcus aureus CECT 86 assessed as inhibition of microbial growth at 125 ug/ml incubated for 18 hrs by 2-fold microtiter broth dilution method; procedure, shortened: as §1
[3] = system: Pectobacterium carotovorum; experiment: Antibacterial activity against Erwinia carotovora CECT 225 assessed as inhibition of microbial growth at 125 ug/ml incubated for 18 hrs by 2-fold microtiter broth dilution method; procedure, shortened: as §1

Measured: growth inhibition (GI)

COc1ccc(C2=C(C(=O)c3ccc(O)cc3)C(=O)O/C2=C\c2ccc(O)cc2)cc1
inactive: Bacillus cereus | Escherichia coli [1] | Salmonella typhi | Enterococcus faecalis | Bacillus subtilis | Escherichia coli [2] | Staphylococcus aureus | [3]

COc1ccc(C2=C(C(=O)c3cc(Br)c(O)c(Br)c3)C(=O)O/C2=C\c2cc(Br)c(O)c(Br)c2)cc1
inactive: Bacillus cereus | Escherichia coli [1] | Salmonella typhi | Enterococcus faecalis | Bacillus subtilis | Escherichia coli [2] | Staphylococcus aureus | [3]

COc1ccc(C2=C(C(=O)c3ccco3)C(=O)O/C2=C\c2ccc(O)cc2)cc1
inactive: Bacillus cereus | Escherichia coli [1] | Salmonella typhi | Enterococcus faecalis | Bacillus subtilis | Escherichia coli [2] | Staphylococcus aureus | [3]

COc1ccc(C2=C(C(=O)c3ccc(O)c(Br)c3)C(=O)O/C2=C\c2ccc(O)c(Br)c2)cc1
inactive: Bacillus cereus | Escherichia coli [1] | Salmonella typhi | Enterococcus faecalis | Bacillus subtilis | Escherichia coli [2] | Staphylococcus aureus | [3]

COc1c(Br)cc(C2=C(C(=O)c3cc(Br)c(O)c(Br)c3)C(=O)O/C2=C\c2cc(Br)c(O)c(Br)c2)cc1Br
inactive: Bacillus cereus | Escherichia coli [1] | Salmonella typhi | Enterococcus faecalis | Bacillus subtilis | Escherichia coli [2] | Staphylococcus aureus | [3]

COc1ccc(C2=C(C(=O)c3ccc(O)c(Br)c3)C(=O)O/C2=C\c2cc(Br)c(O)c(Br)c2)cc1Br
inactive: Bacillus cereus | Escherichia coli [1] | Salmonella typhi | Enterococcus faecalis | Bacillus subtilis | Escherichia coli [2] | Staphylococcus aureus | [3]
